# Experimental data taken from ChEMBL document CHEMBL1124758, “Renin inhibitory peptides. A beta-aspartyl residue as a replacement for the histidyl residue at the P-2 site” (J Med Chem, 1990).
# Biological target: T1, Renin (Homo sapiens, UniProt P00797)
# T1 sequence (P00797 whole entry): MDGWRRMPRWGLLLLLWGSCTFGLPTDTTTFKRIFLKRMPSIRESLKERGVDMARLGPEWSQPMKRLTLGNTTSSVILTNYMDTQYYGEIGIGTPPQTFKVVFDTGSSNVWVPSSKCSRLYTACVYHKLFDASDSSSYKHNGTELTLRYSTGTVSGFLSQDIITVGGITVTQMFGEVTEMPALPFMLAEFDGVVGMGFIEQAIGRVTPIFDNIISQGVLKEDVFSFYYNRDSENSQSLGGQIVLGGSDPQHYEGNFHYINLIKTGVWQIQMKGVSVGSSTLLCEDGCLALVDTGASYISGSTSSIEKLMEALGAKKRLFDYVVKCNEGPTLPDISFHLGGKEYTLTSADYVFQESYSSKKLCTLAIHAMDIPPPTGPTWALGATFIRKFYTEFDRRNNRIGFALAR
# Experiment: Inhibition of human plasma renin at pH 6
# Assay type: cell-free
# In short: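 Human plasma incubated with phenylmethanesulfonyl fluoride and maleate buffer (pH 6.0) plus peptide in 1% Tween 80/water vehicle, 90 min at 37 °C, for angiotensin I generation. Angiotensin I measured by radioimmunoassay kit. Percent inhibition from plasma renin activity versus control tubes. IC50 estimated from semilog plot of three or four peptide concentrations.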
row,IC50,SMILES
1,0.34 nM,CC[C@@H](C)[C@H](NC(=O)[C@@H](CC(O)[C@H](CC1CCCCC1)NC(=O)[C@@H](CC(=O)O)NC(=O)COc1ccccc1)C(C)C)C(=O)N(C)c1ccccn1 (some centres undefined)
2,1.9 nM,CC[C@@H](C)[C@H](NC(=O)[C@@H](CC(O)[C@H](CC(C)C)NC(=O)[C@@H](CC(=O)O)NC(=O)COc1ccccc1)C(C)C)C(=O)N(C)c1ccccn1 (some centres undefined)
3,8.5 nM,CC[C@@H](C)[C@H](NC(=O)[C@@H](CC(O)[C@H](CC(C)C)NC(=O)[C@H](Cc1c[nH]cn1)NC(=O)COc1ccccc1)C(C)C)C(=O)N(C)c1ccccn1 (some centres undefined)
4,1.2 nM,CC[C@@H](C)[C@H](NC(=O)[C@@H](CC(O)[C@H](CC(C)C)NC(=O)C(C(=O)Cc1ccccc1)C(O)C(=O)O)C(C)C)C(=O)N(C)c1ccccn1 (some centres undefined)
5,2 nM,CC[C@@H](C)[C@H](NC(=O)[C@@H](CC(O)[C@H](CC1CCCCC1)NC(=O)[C@@H](CC(=O)O)NC(=O)Cc1ccccc1)C(C)C)C(=O)N(C)c1ccccn1 (some centres undefined)
6,220 nM,CC[C@@H](C)[C@H](NC(=O)[C@@H](CC(O)[C@H](CC(C)C)NC(=O)[C@H](Cc1c[nH]cn1)NC(=O)Cc1ccccc1)C(C)C)C(=O)N(C)c1ccccn1 (some centres undefined)
7,17 nM,CC[C@@H](C)[C@H](NC(=O)[C@@H](CC(O)[C@H](CC(C)C)NC(=O)C(CC(=O)O)NC(=O)Cc1ccccc1)C(C)C)C(=O)N(C)c1ccccn1 (stereo in doubt)

# Second part, the compound before the results:
row,SMILES,IC50
1,CC[C@@H](C)[C@H](NC(=O)[C@@H](CC(O)[C@H](CC(C)C)NC(=O)C(C(=O)COc1ccccc1)C(O)C(=O)O)C(C)C)C(=O)N(C)c1ccccn1 (some centres undefined),0.7 nM
2,CC[C@@H](C)[C@H](NC(=O)[C@@H](CC(O)[C@H](CC(C)C)NC(=O)[C@@H](CC(=O)O)NC(=O)Cc1ccccc1)C(C)C)C(=O)N(C)c1ccccn1 (some centres undefined),3.5 nM
3,CC[C@@H](C)CNC(=O)[C@@H](CC(O)[C@H](CC(C)C)NC(=O)C(C(=O)COc1ccccc1)C(O)C(=O)O)C(C)C (some centres undefined),2.2 nM
4,CC[C@@H](C)CNC(=O)[C@@H](NC(O)[C@@H](CC(=O)[C@H](CC(=O)O)NC(=O)COc1ccccc1)CC1CCCCC1)C(C)C (some centres undefined),5.2 nM
5,CC[C@@H](C)CNC(=O)[C@@H](CC(O)[C@H](CC(C)C)NC(=O)C(C(=O)Cc1ccccc1)C(O)C(=O)O)C(C)C (some centres undefined),6 nM
6,CC[C@@H](C)CNC(=O)[C@@H](CC(O)[C@H](CC(C)C)NC(=O)[C@@H](CC(=O)O)NC(=O)COc1ccccc1)C(C)C (some centres undefined),20 nM
7,CC[C@@H](C)CNC(=O)[C@@H](CC(O)[C@H](CC1CCCCC1)NC(=O)C(C(=O)COc1ccccc1)C(O)C(=O)O)C(C)C (some centres undefined),3.6 nM
